Experimental data as given in ChEMBL document CHEMBL1143164, “Synthesis and structure-activity relationships of ring-opened 17-hydroxywortmannins: potent phosphoinositide 3-kinase inhibitors with improved properties and anticancer efficacy” (J Med Chem, 2008).
pIC50: −log10 of the molar value. Calls of active or inactive are those of the source. The calls are words filed in the database; no cut-off is given here.

Legend:
[1] = biological target: Phosphatidylinositol 4,5-bisphosphate 3-kinase catalytic subunit beta isoform (Homo sapiens, UniProt P42338); test: Inhibition of PI3Kbeta
Procedure, shortened: (§1)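 Fluorescence polarization assay using purchased PI3K enzyme. It was stopped with TAMRA-labeled probe (10 nM) plus GST-GRP1 (40 nM), incubated 1–2 h, and FP was read.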

[2] = biological target: T1, Phosphatidylinositol 4,5-bisphosphate 3-kinase catalytic subunit alpha isoform (Homo sapiens, UniProt P42336); test: Inhibition of PI3K mediated S6K phosphorylation in PTEN negative human U87MG cells at 30 ng/ml; assay type: cell-based; settings: U-87MG ATCC
T1 sequence (P42336 whole entry, canonical isoform): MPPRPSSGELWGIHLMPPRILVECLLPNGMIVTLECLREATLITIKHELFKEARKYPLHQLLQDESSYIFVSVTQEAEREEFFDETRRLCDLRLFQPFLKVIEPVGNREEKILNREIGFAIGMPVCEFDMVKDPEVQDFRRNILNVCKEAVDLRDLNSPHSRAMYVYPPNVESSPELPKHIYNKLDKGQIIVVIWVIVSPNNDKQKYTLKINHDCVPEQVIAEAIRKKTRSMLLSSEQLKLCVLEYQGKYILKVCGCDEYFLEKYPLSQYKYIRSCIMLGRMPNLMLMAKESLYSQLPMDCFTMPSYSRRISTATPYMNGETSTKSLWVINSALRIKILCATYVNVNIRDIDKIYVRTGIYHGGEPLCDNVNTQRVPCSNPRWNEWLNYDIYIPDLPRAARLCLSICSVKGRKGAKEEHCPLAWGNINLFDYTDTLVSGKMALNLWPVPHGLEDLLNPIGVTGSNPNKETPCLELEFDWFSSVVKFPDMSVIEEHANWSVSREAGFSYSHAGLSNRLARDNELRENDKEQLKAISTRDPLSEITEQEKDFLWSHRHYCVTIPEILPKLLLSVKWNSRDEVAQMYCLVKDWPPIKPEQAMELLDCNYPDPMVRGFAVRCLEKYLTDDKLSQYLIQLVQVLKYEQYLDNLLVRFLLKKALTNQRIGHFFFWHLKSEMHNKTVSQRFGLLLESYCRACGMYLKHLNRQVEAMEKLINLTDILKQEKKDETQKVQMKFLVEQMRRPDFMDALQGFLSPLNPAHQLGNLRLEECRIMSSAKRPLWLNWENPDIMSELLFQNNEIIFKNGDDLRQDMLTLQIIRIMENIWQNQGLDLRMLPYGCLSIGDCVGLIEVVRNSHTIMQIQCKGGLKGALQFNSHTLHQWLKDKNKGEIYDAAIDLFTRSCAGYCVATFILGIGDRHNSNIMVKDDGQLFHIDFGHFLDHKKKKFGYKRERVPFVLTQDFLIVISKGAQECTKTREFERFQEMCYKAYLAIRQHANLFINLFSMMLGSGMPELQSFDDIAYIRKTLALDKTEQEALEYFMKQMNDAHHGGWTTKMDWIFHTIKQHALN
Procedure, shortened: (§2)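 PTEN-negative U87MG cells were plated in six-well plates for 24 h, then treated in growth medium for 6 h against a DMSO control. PI3K pathway phosphorylation was then assessed.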

[3] = biological target: Ribosomal protein S6 kinase beta-1 (Homo sapiens, UniProt P23443); test: Inhibition of S6K1
Ribosomal protein S6 kinase beta-1, sequence (P23443 whole entry): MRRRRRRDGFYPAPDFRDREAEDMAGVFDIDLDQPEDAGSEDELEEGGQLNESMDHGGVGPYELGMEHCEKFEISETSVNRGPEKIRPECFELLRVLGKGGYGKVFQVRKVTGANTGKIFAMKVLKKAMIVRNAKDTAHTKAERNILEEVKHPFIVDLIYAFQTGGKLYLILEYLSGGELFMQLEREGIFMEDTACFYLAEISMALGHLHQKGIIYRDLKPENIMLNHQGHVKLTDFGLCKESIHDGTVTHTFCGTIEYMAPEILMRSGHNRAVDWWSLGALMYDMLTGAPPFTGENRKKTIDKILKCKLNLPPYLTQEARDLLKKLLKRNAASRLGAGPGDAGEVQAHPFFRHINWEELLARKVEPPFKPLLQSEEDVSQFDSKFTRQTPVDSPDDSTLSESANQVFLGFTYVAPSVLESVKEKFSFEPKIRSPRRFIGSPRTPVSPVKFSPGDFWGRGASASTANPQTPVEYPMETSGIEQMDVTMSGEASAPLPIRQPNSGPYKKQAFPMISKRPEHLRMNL

[4] = biological target: RAC-alpha serine/threonine-protein kinase (Homo sapiens, UniProt P31749); test: Inhibition of AKT1
RAC-alpha serine/threonine-protein kinase, sequence (P31749 whole entry): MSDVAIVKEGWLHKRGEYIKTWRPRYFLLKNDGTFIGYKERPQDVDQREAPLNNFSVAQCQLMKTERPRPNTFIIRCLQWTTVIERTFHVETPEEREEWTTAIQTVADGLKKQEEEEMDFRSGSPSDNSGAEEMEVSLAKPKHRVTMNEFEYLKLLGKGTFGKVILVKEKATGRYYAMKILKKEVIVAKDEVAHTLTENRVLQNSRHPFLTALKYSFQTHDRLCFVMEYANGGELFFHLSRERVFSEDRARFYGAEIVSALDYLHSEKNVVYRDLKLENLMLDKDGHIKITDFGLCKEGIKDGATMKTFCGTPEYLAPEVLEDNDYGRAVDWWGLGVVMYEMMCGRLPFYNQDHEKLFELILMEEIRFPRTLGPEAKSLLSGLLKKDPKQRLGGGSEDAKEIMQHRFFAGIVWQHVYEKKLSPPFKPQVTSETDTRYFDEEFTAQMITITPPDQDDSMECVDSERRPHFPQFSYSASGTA

[5] = biological target: Mitogen-activated protein kinase kinase kinase 8 (Homo sapiens, UniProt P41279); test: Inhibition of Tpl2
Mitogen-activated protein kinase kinase kinase 8, sequence (P41279 whole entry): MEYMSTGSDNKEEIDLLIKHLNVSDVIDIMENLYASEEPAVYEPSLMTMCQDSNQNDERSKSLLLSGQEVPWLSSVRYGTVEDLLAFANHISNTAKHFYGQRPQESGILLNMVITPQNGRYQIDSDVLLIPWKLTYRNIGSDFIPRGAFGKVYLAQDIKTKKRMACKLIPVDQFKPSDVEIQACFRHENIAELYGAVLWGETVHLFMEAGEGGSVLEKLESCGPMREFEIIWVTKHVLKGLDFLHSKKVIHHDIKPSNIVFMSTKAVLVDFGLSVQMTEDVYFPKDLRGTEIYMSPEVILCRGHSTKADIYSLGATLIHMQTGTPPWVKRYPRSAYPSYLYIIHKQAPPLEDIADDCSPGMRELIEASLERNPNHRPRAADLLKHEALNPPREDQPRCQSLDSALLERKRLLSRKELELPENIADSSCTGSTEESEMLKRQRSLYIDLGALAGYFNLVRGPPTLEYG

[6] = Inhibition of GSK3
[7] = biological target: T2, Phosphatidylinositol 4,5-bisphosphate 3-kinase catalytic subunit delta isoform (Homo sapiens, UniProt O00329); test: Inhibition of PI3Kdelta; procedure, shortened: as §1
T2 sequence (O00329 whole entry): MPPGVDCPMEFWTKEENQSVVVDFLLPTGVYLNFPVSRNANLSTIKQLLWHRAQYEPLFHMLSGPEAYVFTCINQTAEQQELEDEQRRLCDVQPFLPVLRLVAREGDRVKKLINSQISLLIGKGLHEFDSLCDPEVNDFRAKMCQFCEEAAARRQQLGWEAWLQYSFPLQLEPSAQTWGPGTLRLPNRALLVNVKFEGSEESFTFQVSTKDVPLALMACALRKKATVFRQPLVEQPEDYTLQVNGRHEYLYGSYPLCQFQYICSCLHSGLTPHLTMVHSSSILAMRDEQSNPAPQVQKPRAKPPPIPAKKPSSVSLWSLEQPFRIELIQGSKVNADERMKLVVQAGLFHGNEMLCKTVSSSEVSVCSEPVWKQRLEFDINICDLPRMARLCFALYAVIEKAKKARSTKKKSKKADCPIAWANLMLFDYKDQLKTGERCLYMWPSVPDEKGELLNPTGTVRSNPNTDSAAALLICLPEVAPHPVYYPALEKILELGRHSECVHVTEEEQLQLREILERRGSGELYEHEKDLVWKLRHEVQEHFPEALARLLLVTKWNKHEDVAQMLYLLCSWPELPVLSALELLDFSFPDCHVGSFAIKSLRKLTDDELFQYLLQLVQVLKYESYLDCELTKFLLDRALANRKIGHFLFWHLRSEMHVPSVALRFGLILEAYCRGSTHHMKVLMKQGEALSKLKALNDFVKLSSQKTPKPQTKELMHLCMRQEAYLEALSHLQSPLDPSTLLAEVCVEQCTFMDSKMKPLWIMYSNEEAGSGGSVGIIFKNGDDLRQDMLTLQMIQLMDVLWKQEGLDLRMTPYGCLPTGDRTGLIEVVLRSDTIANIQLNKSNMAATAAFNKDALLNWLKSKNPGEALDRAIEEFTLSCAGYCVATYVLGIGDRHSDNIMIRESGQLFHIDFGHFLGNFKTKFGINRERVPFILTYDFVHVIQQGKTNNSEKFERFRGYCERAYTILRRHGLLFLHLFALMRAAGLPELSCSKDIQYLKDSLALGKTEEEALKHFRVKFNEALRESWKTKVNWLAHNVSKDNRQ

[8] = Inhibition of IGFR
[9] = biological target: Phosphatidylinositol 4,5-bisphosphate 3-kinase catalytic subunit gamma isoform (Homo sapiens, UniProt P48736); test: Inhibition of PI3Kgamma; procedure, shortened: as §1
[10] = biological target: Vascular endothelial growth factor receptor 2 (Homo sapiens, UniProt P35968); test: Inhibition of KDR
Vascular endothelial growth factor receptor 2, sequence (P35968 whole entry): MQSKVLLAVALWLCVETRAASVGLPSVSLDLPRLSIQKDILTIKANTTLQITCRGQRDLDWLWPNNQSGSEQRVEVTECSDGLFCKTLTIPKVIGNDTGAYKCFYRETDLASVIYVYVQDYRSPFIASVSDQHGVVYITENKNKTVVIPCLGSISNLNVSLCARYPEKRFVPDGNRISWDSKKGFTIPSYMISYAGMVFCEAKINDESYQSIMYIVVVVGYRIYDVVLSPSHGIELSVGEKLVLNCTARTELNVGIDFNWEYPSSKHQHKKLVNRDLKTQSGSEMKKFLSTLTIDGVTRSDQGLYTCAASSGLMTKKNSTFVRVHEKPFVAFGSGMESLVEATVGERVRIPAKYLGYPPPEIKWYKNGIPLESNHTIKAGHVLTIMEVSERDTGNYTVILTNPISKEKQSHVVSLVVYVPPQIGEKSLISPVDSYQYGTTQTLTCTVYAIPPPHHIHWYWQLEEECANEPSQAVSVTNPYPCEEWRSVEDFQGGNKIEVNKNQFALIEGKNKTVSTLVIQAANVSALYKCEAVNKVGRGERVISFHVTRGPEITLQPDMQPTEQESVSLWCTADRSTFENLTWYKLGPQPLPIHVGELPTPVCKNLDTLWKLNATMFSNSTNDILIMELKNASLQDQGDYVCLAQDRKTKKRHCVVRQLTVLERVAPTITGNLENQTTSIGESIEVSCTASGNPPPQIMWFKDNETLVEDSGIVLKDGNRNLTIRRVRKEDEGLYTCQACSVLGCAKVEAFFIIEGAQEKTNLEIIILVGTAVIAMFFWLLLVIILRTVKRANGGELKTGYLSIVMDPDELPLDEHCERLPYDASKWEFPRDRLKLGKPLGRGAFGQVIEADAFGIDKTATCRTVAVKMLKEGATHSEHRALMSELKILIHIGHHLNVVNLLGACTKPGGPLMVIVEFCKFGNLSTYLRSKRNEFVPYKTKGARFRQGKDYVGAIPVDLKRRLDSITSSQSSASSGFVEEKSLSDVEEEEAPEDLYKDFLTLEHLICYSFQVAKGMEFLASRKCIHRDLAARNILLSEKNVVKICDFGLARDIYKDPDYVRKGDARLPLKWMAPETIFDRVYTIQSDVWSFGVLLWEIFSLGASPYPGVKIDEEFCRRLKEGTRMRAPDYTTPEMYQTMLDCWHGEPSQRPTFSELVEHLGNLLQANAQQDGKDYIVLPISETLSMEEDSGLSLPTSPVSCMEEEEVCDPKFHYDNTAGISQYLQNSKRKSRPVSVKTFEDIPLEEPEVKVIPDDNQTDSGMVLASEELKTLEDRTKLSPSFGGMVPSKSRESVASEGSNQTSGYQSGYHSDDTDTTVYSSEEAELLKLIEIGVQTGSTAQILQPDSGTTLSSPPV

[11] = biological target: MAP kinase-activated protein kinase 2 (Homo sapiens, UniProt P49137); test: Inhibition of MK2
MAP kinase-activated protein kinase 2, sequence (P49137 whole entry): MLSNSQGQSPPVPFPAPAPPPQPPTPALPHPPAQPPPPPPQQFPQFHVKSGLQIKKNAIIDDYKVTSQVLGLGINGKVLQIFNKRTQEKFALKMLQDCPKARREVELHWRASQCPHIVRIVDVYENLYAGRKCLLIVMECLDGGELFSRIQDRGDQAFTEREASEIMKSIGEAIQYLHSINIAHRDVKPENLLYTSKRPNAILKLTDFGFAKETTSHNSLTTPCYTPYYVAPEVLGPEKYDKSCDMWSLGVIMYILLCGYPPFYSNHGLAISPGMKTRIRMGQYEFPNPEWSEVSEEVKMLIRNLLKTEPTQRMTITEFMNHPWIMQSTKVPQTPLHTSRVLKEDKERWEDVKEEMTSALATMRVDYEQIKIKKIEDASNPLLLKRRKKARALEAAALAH

[12] = biological target: Cyclin-dependent kinase 4 (Homo sapiens, UniProt P11802); test: Inhibition of CDK4
Cyclin-dependent kinase 4, sequence (P11802 whole entry): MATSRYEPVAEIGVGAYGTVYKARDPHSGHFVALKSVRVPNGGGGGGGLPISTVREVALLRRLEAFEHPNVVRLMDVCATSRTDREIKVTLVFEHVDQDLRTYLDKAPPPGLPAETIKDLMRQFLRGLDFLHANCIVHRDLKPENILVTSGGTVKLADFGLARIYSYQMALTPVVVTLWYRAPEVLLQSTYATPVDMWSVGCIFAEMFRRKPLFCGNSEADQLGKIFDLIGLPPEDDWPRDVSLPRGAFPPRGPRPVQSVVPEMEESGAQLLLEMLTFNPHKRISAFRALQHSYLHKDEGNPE

[13] = biological target: Serine/threonine-protein kinase mTOR (Homo sapiens, UniProt P42345); test: Inhibition of mTOR
[14] = Clearance in mouse at 5 mg/kg, iv; assay type: ADME, organism-based; parameters: dose 5 mg/kg, route intravenous; settings: in vivo
Procedure, shortened: (§3)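 Nude mice received a single intravenous bolus of 5 mg/kg. Plasma levels of parent and the 11-deacetylated metabolite were followed over time to derive clearance, volume of distribution and half-life.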

[15] = Antitumor activity against human U87MG cells xenografted mouse administered intravenously twice a week for two weeks; assay type: functional, U-87MG ATCC; settings: U-87 MG, iv, 336 h, read-out: MED
Procedure, shortened: (§4)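 Nude mice bearing U87MG glioma xenografts; compound in PBS given intravenously on the stated schedule for 2 weeks. Tumor growth was monitored twice a week, and tumor volume was determined by a previously described method. Efficacy was expressed as minimum efficacious dose.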

LNCaP = test: Growth inhibition of human LNCap cells; assay type: functional, cell-based
[16] = biological target: Dual specificity mitogen-activated protein kinase kinase 1 (Homo sapiens, UniProt Q02750); test: Inhibition of MEK1
Dual specificity mitogen-activated protein kinase kinase 1, sequence (Q02750 whole entry, canonical isoform): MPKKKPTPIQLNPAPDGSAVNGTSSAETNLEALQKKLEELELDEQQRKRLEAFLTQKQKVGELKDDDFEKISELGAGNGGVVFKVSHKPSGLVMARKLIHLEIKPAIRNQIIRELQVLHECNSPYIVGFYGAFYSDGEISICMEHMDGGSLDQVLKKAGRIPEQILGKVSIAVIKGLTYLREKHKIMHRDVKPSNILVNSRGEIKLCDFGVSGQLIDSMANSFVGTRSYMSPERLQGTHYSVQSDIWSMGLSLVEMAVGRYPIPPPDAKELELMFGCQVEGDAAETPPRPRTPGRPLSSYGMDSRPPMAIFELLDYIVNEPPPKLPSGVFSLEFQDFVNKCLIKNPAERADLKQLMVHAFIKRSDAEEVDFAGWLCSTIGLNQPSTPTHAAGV

[17] = biological target: T1, Phosphatidylinositol 4,5-bisphosphate 3-kinase catalytic subunit alpha isoform; test: Inhibition of PI3K mediated AKT phosphorylation in PTEN negative human U87MG cells at 30 ng/ml; assay type: cell-based; settings: U-87MG ATCC; procedure, shortened: as §2
[18] = Volume of distribution in mouse at 5 mg/kg, iv; assay type: ADME, organism-based; parameters: dose 5 mg/kg, route intravenous; settings: in vivo, read-out: Vdss; procedure, shortened: as §3
[19] = Aqueous solubility of the compound; assay type: physicochemical
[20] = Half life in mouse at 5 mg/kg, iv; assay type: ADME, organism-based; parameters: dose 5 mg/kg, route intravenous; settings: in vivo; procedure, shortened: as §3
[21] = Antitumor activity against human U87MG cells xenografted mouse administered intravenously once a week for two weeks; assay type: functional, U-87MG ATCC; settings: U-87 MG, iv, 336 h, read-out: MED; procedure, shortened: as §4
[22] = biological target: T3, Inhibitor of nuclear factor kappa-B kinase subunit beta (Homo sapiens, UniProt O14920); test: Inhibition of IKK-beta
T3 sequence (O14920 whole entry): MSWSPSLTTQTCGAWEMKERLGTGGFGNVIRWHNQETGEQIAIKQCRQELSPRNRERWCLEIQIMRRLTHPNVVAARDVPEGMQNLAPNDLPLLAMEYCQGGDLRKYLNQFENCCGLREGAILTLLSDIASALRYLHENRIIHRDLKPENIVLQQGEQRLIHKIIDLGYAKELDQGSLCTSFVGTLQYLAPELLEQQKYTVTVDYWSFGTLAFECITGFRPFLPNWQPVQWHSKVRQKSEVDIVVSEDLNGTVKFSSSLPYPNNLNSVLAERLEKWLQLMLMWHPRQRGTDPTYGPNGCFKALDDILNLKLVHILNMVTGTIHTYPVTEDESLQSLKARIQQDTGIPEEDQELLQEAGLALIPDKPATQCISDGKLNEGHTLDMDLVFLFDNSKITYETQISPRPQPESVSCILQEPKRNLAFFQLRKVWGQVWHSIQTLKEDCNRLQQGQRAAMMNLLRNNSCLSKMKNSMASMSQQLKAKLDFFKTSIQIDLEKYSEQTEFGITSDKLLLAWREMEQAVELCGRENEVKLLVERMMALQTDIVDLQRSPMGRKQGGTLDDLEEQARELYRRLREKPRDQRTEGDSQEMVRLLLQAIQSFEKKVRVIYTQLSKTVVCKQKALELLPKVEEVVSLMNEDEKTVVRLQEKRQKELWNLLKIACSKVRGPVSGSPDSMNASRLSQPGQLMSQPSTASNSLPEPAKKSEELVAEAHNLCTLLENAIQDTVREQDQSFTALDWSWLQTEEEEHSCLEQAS

[23] = biological target: T1, Phosphatidylinositol 4,5-bisphosphate 3-kinase catalytic subunit alpha isoform; test: Inhibition of PI3K expressed in Escherichia coli by microtiter plate-based fluorescence polarization assay
Procedure, shortened: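 Fluorescence polarization assay of PI3K activity with PIP2 substrate. Reactions contained 20 mM Hepes pH 7.5, 2 mM MgCl2, 0.05% CHAPS, 0.01% βME, 20 µM PIP2 and 25 µM ATP, and ran 15–30 min at room temperature. They were stopped with buffer holding 10 nM TAMRA-labeled probe and 40 nM GST-GRP1 (E. coli-expressed detector), then incubated 1–2 h before FP readout.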

[24] = biological target: Tyrosine-protein kinase Lyn (Homo sapiens, UniProt P07948); test: Inhibition of LYN
[25] = Chemical stability at pH 7.4; assay type: physicochemical; settings: buffer, read-out: Stability
Procedure, shortened: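 Compound was incubated with the dipeptide lysine-phenylalanine at pH 7.4. Half-life of amine adduct formation was measured.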

[26] = Antitumor activity against human U87MG cells xenografted mouse administered intravenously thrice a week for two weeks; assay type: functional, U-87MG ATCC; settings: U-87 MG, iv, 336 h, read-out: MED
Procedure, shortened: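 Nude mice bearing U87MG glioma xenografts; dosed iv in PBS at the stated doses and schedules for 2 weeks. Tumor growth was monitored twice weekly, and tumor volume was determined by a previously described method.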

[27] = biological target: Tyrosine-protein kinase BTK (Homo sapiens, UniProt Q06187); test: Inhibition of BTK

COC[C@H]1OC(=O)/C(=C/N(C)CCCN(C)C)C2=C(O)C(=O)C3=C([C@H](OC(C)=O)C[C@]4(C)[C@@H](O)CC[C@@H]34)[C@]21C
pIC50 [1]: 7.89 | Activity [2]: Active | pIC50 [3]: < 4.52 | pIC50 [4]: < 4.52 | pIC50 [5]: < 4.40 | pIC50 [6]: < 5.00 | pIC50 [7]: 7.96 | pIC50 [8]: < 5.00 | pIC50 [9]: 5.10 | pIC50 [10]: < 5.00 | pIC50 [11]: < 3.70 | pIC50 [12]: < 4.30 | pIC50 [13]: 5.53 | clearance [14]: 50 mL/min/kg | minimal effective dose [15]: < 1.25 mg/kg | pIC50 (LNCaP): 6.41 | pIC50 [16]: < 5.00 | Activity [17]: Active | Vd [18]: 0.7 L/kg | solubility [19]: > 10000 µg/mL | half-life [20]: 30 min | minimal effective dose [21]: 2.5 mg/kg | pIC50 [22]: < 5.00 | pIC50 [23]: 7.19 | pIC50 [24]: < 4.52

COC[C@H]1OC(=O)c2coc3c2[C@@]1(C)C1=C(C3=O)[C@@H]2CC[C@H](O)[C@@]2(C)C[C@H]1OC(C)=O
half-life [25]: 4 min | pIC50 [13]: 6.71 | pIC50 (LNCaP): 5.83 | half-life [20]: 4 min | pIC50 [23]: 8.57

COC[C@H]1OC(=O)/C(=C/N(C)CC(=O)OC(C)(C)C)C2=C(O)C(=O)C3=C([C@H](OC(C)=O)C[C@]4(C)[C@@H](O)CC[C@@H]34)[C@]21C
pIC50 [13]: 4.86 | pIC50 (LNCaP): 6.76 | pIC50 [23]: 5.80

COC[C@H]1OC(=O)/C(=C/N2CCN(c3ccccc3)CC2)C2=C(O)C(=O)C3=C([C@H](OC(C)=O)C[C@]4(C)[C@@H](O)CC[C@@H]34)[C@]21C
pIC50 [13]: 6.16 | pIC50 (LNCaP): 6.02 | pIC50 [23]: 7.25

COC[C@H]1OC(=O)/C(=C/N2CCOCC2)C2=C(O)C(=O)C3=C([C@H](OC(C)=O)C[C@]4(C)[C@@H](O)CC[C@@H]34)[C@]21C
pIC50 [13]: 6.08 | pIC50 (LNCaP): 6.02 | pIC50 [23]: 7.43

COC[C@H]1OC(=O)/C(=C/N2CCC(C(=O)O)CC2)C2=C(O)C(=O)C3=C([C@H](OC(C)=O)C[C@]4(C)[C@@H](O)CC[C@@H]34)[C@]21C
pIC50 [13]: 6.09 | pIC50 (LNCaP): 6.30 | pIC50 [23]: 7.48

COC[C@H]1OC(=O)/C(=C/N(CCO)C(C)(C)C)C2=C(O)C(=O)C3=C([C@H](OC(C)=O)C[C@]4(C)[C@@H](O)CC[C@@H]34)[C@]21C
minimal effective dose [26]: 5 mg/kg | pIC50 [3]: < 4.52 | pIC50 [4]: < 4.52 | pIC50 [5]: < 4.40 | pIC50 [6]: < 5.00 | pIC50 [8]: < 5.00 | pIC50 [10]: < 5.00 | pIC50 [11]: < 3.70 | pIC50 [12]: < 4.30 | pIC50 [13]: 4.54 | pIC50 [27]: < 5.00 | minimal effective dose [15]: 7.5 mg/kg | pIC50 (LNCaP): 6.89 | pIC50 [16]: < 5.00 | minimal effective dose [21]: 15 mg/kg | pIC50 [22]: < 5.00 | pIC50 [23]: 5.95 | pIC50 [24]: < 4.52
